According to ChEMBL document CHEMBL4304743, “Discovery of ( E)- N1-(3-Fluorophenyl)- N3-(3-(2-(pyridin-2-yl)vinyl)-1 H-indazol-6-yl)malonamide (CHMFL-KIT-033) as a Novel c-KIT T670I Mutant Selective Kinase Inhibitor for Gastrointestinal Stromal Tumors (GISTs)” (J Med Chem, 2019):

Legend:
Format in all cases: cell-based
[1] = tested on: Mast/stem cell growth factor receptor Kit (Homo sapiens), P10721 [T670I]; assay: Inhibition of TEL fused c-KIT T670I mutant (unknown origin) transfected in mouse BAF3 cells assessed as growth inhibition after 72 hrs by CCK8 assay
Chain of Mast/stem cell growth factor receptor Kit (Homo sapiens), P10721 [T670I] (P10721 whole entry T670I, the tested form may be a part): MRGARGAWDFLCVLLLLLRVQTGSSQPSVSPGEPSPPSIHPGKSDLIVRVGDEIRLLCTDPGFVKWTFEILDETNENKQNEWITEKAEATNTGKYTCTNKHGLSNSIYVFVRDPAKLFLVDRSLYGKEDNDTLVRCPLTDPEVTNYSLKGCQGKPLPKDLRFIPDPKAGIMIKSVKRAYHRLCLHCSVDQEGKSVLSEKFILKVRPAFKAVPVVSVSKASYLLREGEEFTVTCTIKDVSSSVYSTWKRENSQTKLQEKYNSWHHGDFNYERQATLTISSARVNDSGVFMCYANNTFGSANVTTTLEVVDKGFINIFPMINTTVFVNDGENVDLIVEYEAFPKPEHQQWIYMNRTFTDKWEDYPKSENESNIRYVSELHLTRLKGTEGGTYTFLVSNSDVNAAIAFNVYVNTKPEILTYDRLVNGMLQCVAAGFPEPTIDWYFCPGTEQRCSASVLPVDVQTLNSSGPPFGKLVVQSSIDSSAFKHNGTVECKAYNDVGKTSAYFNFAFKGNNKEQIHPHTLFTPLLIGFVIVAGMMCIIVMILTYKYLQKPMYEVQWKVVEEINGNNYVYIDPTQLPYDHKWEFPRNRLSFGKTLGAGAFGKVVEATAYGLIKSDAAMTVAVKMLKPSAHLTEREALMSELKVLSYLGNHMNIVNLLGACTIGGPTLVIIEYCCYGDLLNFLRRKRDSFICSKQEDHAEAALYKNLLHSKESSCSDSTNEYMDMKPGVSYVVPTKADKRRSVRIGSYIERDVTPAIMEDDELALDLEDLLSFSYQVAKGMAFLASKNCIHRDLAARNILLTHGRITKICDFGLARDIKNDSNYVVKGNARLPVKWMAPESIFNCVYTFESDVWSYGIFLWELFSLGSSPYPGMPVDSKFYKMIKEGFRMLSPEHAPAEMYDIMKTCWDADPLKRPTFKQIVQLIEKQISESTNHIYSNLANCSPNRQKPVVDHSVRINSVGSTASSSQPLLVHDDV
Summary of the method: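 Tel-c-KIT-transformed BaF3 lines (IL-3 independent) kept in RPMI 1640 with 10% FBS, 2% L-glutamine and pen/strep. Cells at 1.5 to 5 × 10^4 cells/mL mixed with graded compound and incubated 72 h at 37 °C, 5% CO2. Viability by CCK-8 absorbance at 450 nm, normalized to DMSO. GI50 from dose–response fit.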

[2] = Antiproliferative activity in mouse BAF3 cells after 72 hrs by CCK8 assay
Summary of the method: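 IL-3-independent BaF3 cells carrying tel-c-KIT constructs, grown in RPMI 1640 with 10% FBS. Cells at 1.5-5 × 10^4 cells/mL mixed directly with serial compound dilutions, 72 h at 37 °C, 5% CO2. CCK-8 read-out at 450 nm, normalized to DMSO; GI50 by curve fitting.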

[3] = target: Mast/stem cell growth factor receptor Kit (Homo sapiens, UniProt P10721); assay: Inhibition of wild type TEL fused c-KIT (unknown origin) transfected in mouse BAF3 cells assessed as growth inhibition after 72 hrs by CCK8 assay; conditions: baf3, 72 h
Chain of Mast/stem cell growth factor receptor Kit (P10721 whole entry, the tested form may be a part): as the sequence (P10721 whole entry T670I, the tested form may be a part) above, with I670T counted along it
Summary of the method: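 IL-3 independent BaF3 cells stably expressing tel-c-KIT wt or tel-c-KIT T670I, grown in RPMI 1640 with 10% FBS, 2% L-glutamine, 37 °C, 5% CO2. Suspension cells at 1.5 to 5 × 10^4 cells/mL mixed with serial compound dilutions and incubated 72 h. Viability read by CCK-8 absorbance at 450 nm, normalized to DMSO; GI50 from curve fit. Selectivity is wt GI50 over T670I GI50.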

| SMILES | GI50 [1] | GI50 [3] | GI50 at 72 h [2] |
| --- | --- | --- | --- |
| O=C(Nc1ccc(Cl)c(C(F)(F)F)c1)Nc1ccc2c(/C=C/c3ccccn3)n[nH]c2c1 | 1.15 µM | 1.6 µM | 1.9 µM |
| NC(=O)c1cccc(-c2n[nH]c3cc(NC(=O)CC(=O)Nc4ccc(Cl)c(C(F)(F)F)c4)ccc23)c1 | 0.339 µM | 1.55 µM | > 10 µM |
| CN1CCN(c2cccc(NC(=O)CC(=O)Nc3ccc4c(/C=C/c5ccccn5)n[nH]c4c3)c2)CC1 | 6.17 µM | > 10 µM | > 10 µM |
| O=C(CC(=O)Nc1ccc2c(/C=C/c3ccccn3)n[nH]c2c1)Nc1cc(F)cc(F)c1 | 0.399 µM | 1.87 µM | 4.24 µM |
| O=C(CC(=O)Nc1cc(F)ccc1F)Nc1ccc2c(/C=C/c3ccccn3)n[nH]c2c1 | 0.847 µM | 3.46 µM | 5.08 µM |
| CN(C)c1cccc(NC(=O)CC(=O)Nc2ccc3c(/C=C/c4ccccn4)n[nH]c3c2)c1 | 0.594 µM | 3.87 µM | > 10 µM |
| O=C(CC(=O)Nc1ccccc1F)Nc1ccc2c(/C=C/c3ccccn3)n[nH]c2c1 | 0.312 µM | 2.16 µM | 5.09 µM |
| O=C(Cc1ccc(Cl)c(C(F)(F)F)c1)Nc1ccc2c(/C=C/c3ccccn3)n[nH]c2c1 | 3.18 µM | 5.5 µM | 3.79 µM |
| Cc1n[nH]c2cc(NC(=O)CC(=O)Nc3ccc(Cl)c(C(F)(F)F)c3)ccc12 | 1.88 µM | > 10 µM | > 10 µM |
| O=C(CC(=O)Nc1c(F)c(F)c(F)c(F)c1F)Nc1ccc2c(/C=C/c3ccccn3)n[nH]c2c1 | 1.3 µM | 2.95 µM | 3.68 µM |
| O=C(CC(=O)Nc1ccc2cn[nH]c2c1)Nc1ccc(Cl)c(C(F)(F)F)c1 | 2.67 µM | > 10 µM | > 10 µM |
| O=C(Nc1ccc2c(/C=C/c3ccccn3)n[nH]c2c1)c1ccc(Cl)c(C(F)(F)F)c1 | 1.71 µM | 2.97 µM | 1.71 µM |
| CNC(=O)c1cncc(-c2n[nH]c3cc(NC(=O)CC(=O)Nc4ccc(Cl)c(C(F)(F)F)c4)ccc23)c1 | 4.84 µM | > 10 µM | > 10 µM |

Compounds with a lower GI50 [1], results first:

| GI50 [1] | GI50 [3] | SMILES | GI50 at 72 h [2] |
| --- | --- | --- | --- |
| 0.234 µM | 2.74 µM | COc1cccc(NC(=O)CC(=O)Nc2ccc3c(/C=C/c4ccccn4)n[nH]c3c2)c1 | > 10 µM |
| 0.23 µM | 1 µM | O=C(Nc1ccc(Cl)c(C(F)(F)F)c1)C1(C(=O)Nc2ccc3c(/C=C/c4ccccn4)n[nH]c3c2)CC1 | > 10 µM |
| 0.179 µM | 1.12 µM | O=C(CC(=O)Nc1ccc2c(-c3cccc(F)c3)n[nH]c2c1)Nc1ccc(Cl)c(C(F)(F)F)c1 | > 10 µM |
| 0.17 µM | 1.43 µM | Cc1cccc(NC(=O)CC(=O)Nc2ccc3c(/C=C/c4ccccn4)n[nH]c3c2)c1 | > 10 µM |
| 0.113 µM | 0.943 µM | O=C(CC(=O)Nc1ccc2c(/C=C/c3ccccn3)n[nH]c2c1)Nc1cccc(Br)c1 | 6.09 µM |
| 0.111 µM | 0.554 µM | O=C(CC(=O)Nc1ccc2c(/C=C/c3ccccn3)n[nH]c2c1)Nc1ccc(F)cc1 | 5.86 µM |
| 0.111 µM | 0.923 µM | O=C(CC(=O)Nc1ccc2c(/C=C/c3ccccn3)n[nH]c2c1)Nc1cccc(Cl)c1 | 3.61 µM |
| 0.086 µM | 0.216 µM | O=C(CC(=O)Nc1ccc2c(/C=C/c3ccccn3)n[nH]c2c1)Nc1cccc(C(F)(F)F)c1 | > 10 µM |
| 0.059 µM | 0.183 µM | Cc1ccc(-c2n[nH]c3cc(NC(=O)CC(=O)Nc4ccc(Cl)c(C(F)(F)F)c4)ccc23)cn1 | 4.91 µM |
| 0.012 µM | 0.019 µM | CN1CCN(Cc2ccc(-c3n[nH]c4cc(NC(=O)CC(=O)Nc5ccc(Cl)c(C(F)(F)F)c5)ccc34)cc2)CC1 | 0.911 µM |
| 0.012 µM | 0.025 µM | CN1CCN(c2ccc(-c3n[nH]c4cc(NC(=O)CC(=O)Nc5ccc(Cl)c(C(F)(F)F)c5)ccc34)cc2)CC1 | 1.35 µM |
